# Measurements reported in article PMC3776988 (British Journal of Cancer, 2013).
# Starred links: 1 amine or outer side, 2 acyl side, 3 side chain; linkers in the order of their positions; H or OH if unused. Positions of bridges follow the written chain, without caps; N, C: chain ends. Non-standard residues stand in square brackets, D forms with d. Residues, ends and D or L forms follow the SMILES beside them. *: point of attachment. X1 = CC[C@H](C)[C@@H](N[*:1])[C@@H](O)CC(=O)O[C@H](C(=O)[C@H](C)C(=O)[*:2])C(C)C; NMeY = CN[C@@H](Cc1ccc(O)cc1)C(=O)O; dNMeL = CN[C@H](CC(C)C)C(=O)O; Pyruvoyl = CC(=O)C(=O)*
# How the values were obtained:
# [1] = system: patients with metastatic/advanced melanoma; settings: cited from earlier work
# [2] = system: patients with advanced malignant melanoma; assay: Phase II stage toxicity; type: in vivo, human; settings: single-agent plitidepsin 3.2 mg m^−2
# Procedure, shortened: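 Previously untreated adults with advanced melanoma (ECOG PS ⩽2) were randomised without stratification to plitidepsin 3.2 mg m−2 as a 1-h i.v. infusion on days 1, 8 and 15 q4wk. Day-1 dosing could be delayed up to 2 weeks, and day-8/15 doses were skipped if retreatment criteria were unmet. Up to two dose reductions were allowed. Patients receiving ⩾1 infusion were evaluable; AEs were graded by NCI-CTCAE v.3.0.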
# patients = settings: plitidepsin 1-h weekly schedule; ref Izquierdo et al, 2008; cited from earlier work
Structure (SMILES),"Responses to single-agent DTIC, % of patients ([1]; generally short lived, ref Falkson et al, 1998, Chapman et al, 1999, Chiarion Sileni et al, 2001, Avril et al, 2004, Bedikian et al, 2006, Schadendorf et al, 2006, Patel et al, 2011)",Response rates reported for single-agent DTIC ([1]; reported range),Febrile neutropenia [2],"Grade 3 ALT increases, % of patients [2] [%]",Omissions because of treatment-related transaminase increases [2] [%],Patients who skipped at least one plitidepsin infusion [2] [%],Single-agent RD (patients) [mg m^−2]
"CN(C)/N=N/c1[nH]cnc1C(N)=O [DTIC, Dacarbazine]",6–15%,5–15%,–,–,–,–,–
"CC[C@H](C)[C@H]1NC(=O)[C@@H](NC(=O)[C@@H](CC(C)C)N(C)C(=O)[C@@H]2CCCN2C(=O)C(C)=O)[C@@H](C)OC(=O)[C@H](Cc2ccc(OC)cc2)N(C)C(=O)[C@@H]2CCCN2C(=O)[C@H](CC(C)C)NC(=O)[C@@H](C)C(=O)[C@H](C(C)C)OC(=O)C[C@@H]1O [Plitidepsin, plitidepsin] (Pyruvoyl-P[dNMeL]T[X1]LP[NMeY](Me); ester 3-C)",–,–,no cases,10,25,47,3.2
